ChEMBL document CHEMBL1125259, “Lipophilic glycosyl phosphotriester derivatives of AZT: synthesis, NMR transmembrane transport study, and antiviral activity” (1991)

Legend:
[1] = molecular target: Human immunodeficiency virus type 1 reverse transcriptase (Human immunodeficiency virus 1) (UniProt Q72547); assay: Percent inhibition measured as the production of HIV reverse transcriptase (RT) in culture supernatant of monocytic U937 on at 11 days at a concentration 0.2 uM; assay type: functional
Outline: (§1)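 HIV-1-infected monocytic U937 cultures were kept up to 14 days with compound. Supernatant RT activity was measured as for CEM-C113, as [³H] cpm/50 µL. % inhibition = 100 − 100 × (cpm of treated samples / cpm of control virus).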

[2] = molecular target: Human immunodeficiency virus type 1 reverse transcriptase (Human immunodeficiency virus 1) (UniProt Q72547); details: at 25 µM
[3] = molecular target: Human immunodeficiency virus type 1 reverse transcriptase (Human immunodeficiency virus 1) (UniProt Q72547); assay: Percent inhibition measured as the production of HIV reverse transcriptase (RT) in culture supernatant of monocytic U937 on at 14 days at a concentration 5 uM; assay type: functional
Outline: (§2)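 U937 cells in RPMI 1640 with 5% heat-inactivated FCS, penicillin, streptomycin and polybrene (2 μg/mL), 37 °C, 5% CO2. Infected with HIV-1 LAV-Bru; compounds diluted in PBS. 50 μL supernatant aliquots were assayed for RT: 1 h, 37 °C, pH 7.8, Mg2+, poly(rA)-oligo(dT), [3H]dTTP, TCA-pyrophosphate stop, filter counting. % inhibition = 100 − 100 × (treated cpm / virus-control cpm).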

[4] = molecular target: Human immunodeficiency virus type 1 reverse transcriptase (Human immunodeficiency virus 1) (UniProt Q72547); assay: Compound ability to inhibit the production of HIV reverse transcriptase (RT) in culture supernatant of monocytic U937 on at 11 days at a concentration 5 uM; assay type: functional; outline: as §1
[5] = molecular target: Human immunodeficiency virus type 1 reverse transcriptase (Human immunodeficiency virus 1) (UniProt Q72547); assay: Compound ability to inhibit the production of HIV reverse transcriptase (RT) in culture supernatant of monocytic U937 on at 14 days at a concentration 0.2 uM; assay type: functional; outline: as §1
[6] = molecular target: Human immunodeficiency virus type 1 reverse transcriptase (Human immunodeficiency virus 1) (UniProt Q72547); details: at 25 µM; remark: listed apart in the source
[7] = molecular target: Human immunodeficiency virus type 1 reverse transcriptase (Human immunodeficiency virus 1) (UniProt Q72547); assay: Percent inhibition measured as the production of HIV reverse transcriptase (RT) in culture supernatant of monocytic U937 on at 11 days at a concentration 5 uM; assay type: functional; outline: as §2
[8] = molecular target: Human immunodeficiency virus type 1 reverse transcriptase (Human immunodeficiency virus 1) (UniProt Q72547); assay: Compound ability to inhibit the production of HIV reverse transcriptase (RT) in culture supernatant of CEM-CL13 on at 26 days at a concentration 1 uM; assay type: functional
Outline: (§3)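 CEM-C113 cells in RPMI 1640 with 5% heat-inactivated FCS and polybrene (2 µg/mL) were plated at 1×10^5 cells/mL with compound in PBS, in triplicate, and infected with HIV-1 LAV-Bru. From day 7, every 3–4 days, fresh medium with or without drug was added and 50 µL supernatant was taken for RT microassay. The RT microassay used poly(rA)-oligo(dT) and (methyl-³H)dTTP for 1 h at 37 °C, with TCA precipitation, read as cpm/50 µL.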

[9] = molecular target: Human immunodeficiency virus type 1 reverse transcriptase (Human immunodeficiency virus 1) (UniProt Q72547); assay: Compound ability to inhibit the production of HIV reverse transcriptase (RT) in culture supernatant of monocytic U937 on at 7 days at a concentration 5 uM; assay type: functional; outline: as §1
[10] = molecular target: Human immunodeficiency virus type 1 reverse transcriptase (Human immunodeficiency virus 1) (UniProt Q72547); details: at 25 µM; remark: listed apart in the source
[11] = molecular target: Human immunodeficiency virus type 1 reverse transcriptase (Human immunodeficiency virus 1) (UniProt Q72547); assay: Compound ability to inhibit the production of HIV reverse transcriptase (RT) in culture supernatant of CEM-CL13 on at 15 days at a concentration 1 uM; assay type: functional; outline: as §3
[12] = molecular target: Human immunodeficiency virus type 1 reverse transcriptase (Human immunodeficiency virus 1) (UniProt Q72547); assay: Compound ability to inhibit the production of HIV reverse transcriptase (RT) in preinfected PBL (peripheral blood lymphocytes) at 21 days at a concentration 1 uM; assay type: functional
Outline: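 PBL were infected with HIV-1 for 1 h at 37 °C, washed twice, and resuspended in complete medium with 10% interleukin-2 and anti-human α-interferon (1000 units/mL). Cells were plated at 1×10^6 cells/well with or without compound. At each time point, 50 µL supernatant was taken for RT assay ([³H]dTTP incorporation, cpm).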

[13] = molecular target: Human immunodeficiency virus type 1 reverse transcriptase (Human immunodeficiency virus 1) (UniProt Q72547); assay: Compounds were evaluated for anti-RT activity by MTT dose and %protection was reported at 7 days of culture
Outline: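 HIV-1 was preincubated with compound at 25 µM for 60 min at 37 °C, pelleted, and added to CEM-C113 cells (1×10^5 cells/mL) for 60 min at 37 °C. Medium was then replaced without compound. At days 7 and 9, viability was read by MTT assay on 100 µL of cell suspension.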

In the case of Cc1cn([C@H]2C[C@H](N=[N+]=[N-])[C@@H](CO)O2)c(=O)[nH]c1=O [ZIDOVUDINE], the inhibition [1] is reported as 0%, the inhibition [2] is reported as 96% and the inhibition [3] is reported as 0%. It also gave an Activity (c.p.m. 50ul-1) [4] of 118000, an Activity (c.p.m. 50ul-1) [5] of 60000 and an inhibition [6] of 0%. The inhibition [7] was 18%, the Activity (c.p.m. 50ul-1) [8] was 12000 and the Activity (c.p.m. 50ul-1) [9] was 35000. It also gave an inhibition [10] of 25%, an Activity (c.p.m. 50ul-1) [11] of 600 and an Activity (c.p.m. 50ul-1) [12] of 44400.
For CCCCCCCCCCCCCCCCOP(=O)(OC[C@H]1OC(O)[C@H](O)[C@@H](O)[C@@H]1O)OC[C@H]1OC(n2cc(C)c(=O)[nH]c2=O)C[C@@H]1N=[N+]=[N-] (stereo not given in full), the inhibition [1] was 0%, the Activity (c.p.m. 50ul-1) [5] was 16000 and the Activity (c.p.m. 50ul-1) [8] was 72000. The Activity (c.p.m. 50ul-1) [11] was 750 and the Activity (c.p.m. 50ul-1) [12] was 71100.
Cc1cn([C@H]2C[C@H](N=[N+]=[N-])[C@@H](COP(=O)(O)OC[C@H]3OC(O)[C@@H](O)[C@@H](O)[C@@H]3O)O2)c(=O)[nH]c1=O (stereo not given in full) showed an inhibition [2] of 86%, an inhibition [3] of 0% and an Activity (c.p.m. 50ul-1) [4] of 193000. The inhibition [6] was 0%, the inhibition [7] was 0% and the Activity (c.p.m. 50ul-1) [9] was 133000. The inhibition [10] was 2% and the Activity (c.p.m. 50ul-1) [12] was 33100.
Compound CCCCCCCCCCCCCCCCOP(=O)(OC[C@H]1OC(O)[C@@H](O)[C@@H](O)[C@@H]1O)OC[C@H]1OC(n2cc(C)c(=O)[nH]c2=O)C[C@@H]1N=[N+]=[N-] (stereo not given in full) has an inhibition [1] of 0%, an Activity (c.p.m. 50ul-1) [5] of 27000 and an Activity (c.p.m. 50ul-1) [8] of 20000. For the same compound, the Activity (c.p.m. 50ul-1) [11] was 500.
Compound Cc1cn([C@H]2C[C@H](N=[N+]=[N-])[C@@H](COP(=O)(O)OCCO[C@H]3O[C@H](CO)[C@@H](O)[C@H](O)[C@@H]3O)O2)c(=O)[nH]c1=O has an inhibition [2] of 77%, an inhibition [3] of 0% and an Activity (c.p.m. 50ul-1) [4] of 192000. The inhibition [6] was 41%, the inhibition [7] was 0% and the Activity (c.p.m. 50ul-1) [9] was 200000. The inhibition [10] was 20% and the Activity (c.p.m. 50ul-1) [12] was 21300.
With CCCCCCCCCCCCCCCCOP(=O)(OCCO[C@H]1O[C@H](CO)[C@@H](O)[C@H](O)[C@@H]1O)OCC1OC(n2cc(C)c(=O)[nH]c2=O)CC1N=[N+]=[N-] (stereo not given in full) the inhibition [1] was 9%, the Activity (c.p.m. 50ul-1) [5] was 30000 and the Activity (c.p.m. 50ul-1) [8] was 64000. It also gave an Activity (c.p.m. 50ul-1) [11] of 5500.
For Cc1cn([C@H]2C[C@H](N=[N+]=[N-])[C@@H](COP(=O)(O)OC[C@H]3OC(O)[C@H](O)[C@@H](O)[C@@H]3O)O2)c(=O)[nH]c1=O (stereo not given in full), the inhibition [2] was 73%, the inhibition [3] was 0% and the Activity (c.p.m. 50ul-1) [4] was 211000. It also gave an inhibition [6] of 0%, an inhibition [7] of 0% and an Activity (c.p.m. 50ul-1) [9] of 142000. The inhibition [10] was 0%, the Protection [13] was 36% and the Activity (c.p.m. 50ul-1) [12] was 16100.
